Columns and labels:
MCF7 = experiment: Cytotoxicity against human MCF7 cells incubated for 72 hrs by MTT assay; assay type: functional, cell-based; settings: MCF7, 72 h
How it was run: (§1)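 Cells were kept in DMEM (MDA-MB-435, MCF7, LNCaP) or RPMI (HT29, HCT116) with 10% heat-inactivated FBS and 2 mM L-glutamine, subconfluent and in exponential growth. They were seeded, allowed to adhere overnight, then exposed continuously to compound (10 mM DMSO stock) for 72 h. MTT was added to 0.3 mg/mL final for 3–4 h at 37 °C, formazan was dissolved in DMSO, and absorbance was read at 570 nm. Runs were in triplicate; IC50 came from log concentration versus percent cell kill.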

HEY = experiment: Cytotoxicity against human HEY cells incubated for 72 hrs by MTT assay; assay type: functional, cell-based
MDA-MB-435 = experiment: Cytotoxicity against human MDA-MB-435 cells incubated for 72 hrs by MTT assay; assay type: functional, cell-based; settings: MDA-MB-435, 72 h; how it was run: as §1
[1] = Therapeutic index, ratio of CC50 for human C8166 cells to EC50 for HIV1 3B; assay type: cell-based; settings: read-out: Ratio CC50/EC50
How it was run: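 Therapeutic index was calculated as the C8166 MTT CC50 divided by the HIV-1 IIIB syncytium-reduction EC50.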

HCT-116 [2] = experiment: Cytotoxicity against p53 expressing human HCT116 cells incubated for 72 hrs by MTT assay; assay type: functional, cell-based; settings: HCT-116, 72 h; how it was run: as §1
HCT-116 [3] = experiment: Cytotoxicity against p53 deficient human HCT116 cells incubated for 72 hrs by MTT assay; assay type: functional, cell-based; settings: HCT-116, 72 h; how it was run: as §1
[4] = target: T1, Human immunodeficiency virus type 1 integrase (Human immunodeficiency virus 1, UniProt Q7ZJM1); experiment: Inhibition of HIV1 integrase 3'-processing activity using [32P]-labeled linear oligonucleotide substrate
[5] = target: T1, Human immunodeficiency virus type 1 integrase; experiment: Inhibition of HIV1 integrase strand transfer activity using [32P]-labeled linear oligonucleotide substrate
[6] = system: Human immunodeficiency virus 1; experiment: Antiviral activity against HIV1 3B infected in human C8166 cells assessed as reduction in virus-induced cytopathogenicity measured after 3 days by syncytium reduction assay; assay type: functional, organism-based; settings: Human immunodeficiency virus 1, 3B, C8166, 72 h
How it was run: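 C8166 cells (4 × 10⁵ mL⁻¹), grown in RPMI-1640 with 10% heat-inactivated FCS and kept in log phase, infected with HIV-1 IIIB at MOI 0.06 in the presence of serial compound dilutions. AZT served as positive control. After 3 days, syncytia were counted by inverted microscope. EC50 was derived from percent inhibition of syncytium number relative to infected control.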

[7] = Toxicity against human C8166 cells incubated for 72 hrs by MTT assay; assay type: cell-based
How it was run: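 C8166 cells were seeded with serial compound dilutions in triplicate and incubated at 37 °C, 5% CO2 for 72 h. MTT (5 mg/mL in PBS) was added for 4 h, and formazan was dissolved in 50% DMF-20% SDS. Absorbance was read at 595/630 nm. CC50 was taken from the dose-response curve.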

SK-BR-3 = experiment: Cytotoxicity against human SKBR3 cells incubated for 72 hrs by MTT assay; assay type: functional, cell-based; settings: SK-BR-3, 72 h
[8] = target: Receptor tyrosine-protein kinase erbB-2 (Homo sapiens) (UniProt P04626); experiment: Inhibition of ErbB2 at 10 uM incubated for 60 mins using poly(Glu,Tyr)4:1 substrate and 10 uM ATP by ELISA
How it was run: (§2)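 ELISA with Poly(Glu,Tyr)4:1 (20 μg/mL) precoated as substrate and 10 μM ATP, in 50 mM HEPES pH 7.4, 20 mM MgCl2, 0.1 mM MnCl2, 0.2 mM Na3VO4, 1 mM DTT. Compound was tested at 10 μM, in duplicate. Kinase reaction ran 60 min at 37 °C. Phosphotyrosine was detected with PY99 and HRP anti-mouse IgG, developed with o-phenylenediamine/H2O2, stopped with H2SO4 and read at 492 nm. Inhibition = [1 − A492 treated/A492 control] × 100%. References: lapatinib (ErbB2) and PP2 (Src), each at 10 μM.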

LNCaP = experiment: Cytotoxicity against human LNCAP cells incubated for 72 hrs by MTT assay; assay type: functional, cell-based; how it was run: as §1
HT-29 = experiment: Cytotoxicity against human HT-29 cells incubated for 72 hrs by MTT assay; assay type: functional, cell-based; settings: HT-29, 72 h; how it was run: as §1
[9] = target: Proto-oncogene tyrosine-protein kinase Src (Homo sapiens) (UniProt P12931); experiment: Inhibition of SRC at 10 uM incubated for 60 mins using poly(Glu,Tyr)4:1 substrate and 10 uM ATP by ELISA; how it was run: as §2
Sequence of Proto-oncogene tyrosine-protein kinase Src (Homo sapiens) (P12931 2-536 limits assumed): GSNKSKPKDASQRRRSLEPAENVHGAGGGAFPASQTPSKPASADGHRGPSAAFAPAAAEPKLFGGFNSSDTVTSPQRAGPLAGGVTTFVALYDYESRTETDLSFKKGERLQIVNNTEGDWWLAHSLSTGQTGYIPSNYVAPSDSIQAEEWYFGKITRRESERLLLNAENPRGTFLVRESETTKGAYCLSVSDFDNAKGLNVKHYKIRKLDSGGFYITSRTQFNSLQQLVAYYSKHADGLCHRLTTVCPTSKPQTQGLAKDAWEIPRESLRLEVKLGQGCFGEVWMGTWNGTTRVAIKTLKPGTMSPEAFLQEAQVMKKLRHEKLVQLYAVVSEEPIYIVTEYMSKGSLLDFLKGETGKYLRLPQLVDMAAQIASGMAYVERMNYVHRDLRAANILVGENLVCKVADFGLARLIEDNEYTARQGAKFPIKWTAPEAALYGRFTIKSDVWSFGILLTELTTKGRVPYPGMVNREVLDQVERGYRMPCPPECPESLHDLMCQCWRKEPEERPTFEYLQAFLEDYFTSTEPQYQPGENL

Sequence of Receptor tyrosine-protein kinase erbB-2 (Homo sapiens) (P04626 whole entry): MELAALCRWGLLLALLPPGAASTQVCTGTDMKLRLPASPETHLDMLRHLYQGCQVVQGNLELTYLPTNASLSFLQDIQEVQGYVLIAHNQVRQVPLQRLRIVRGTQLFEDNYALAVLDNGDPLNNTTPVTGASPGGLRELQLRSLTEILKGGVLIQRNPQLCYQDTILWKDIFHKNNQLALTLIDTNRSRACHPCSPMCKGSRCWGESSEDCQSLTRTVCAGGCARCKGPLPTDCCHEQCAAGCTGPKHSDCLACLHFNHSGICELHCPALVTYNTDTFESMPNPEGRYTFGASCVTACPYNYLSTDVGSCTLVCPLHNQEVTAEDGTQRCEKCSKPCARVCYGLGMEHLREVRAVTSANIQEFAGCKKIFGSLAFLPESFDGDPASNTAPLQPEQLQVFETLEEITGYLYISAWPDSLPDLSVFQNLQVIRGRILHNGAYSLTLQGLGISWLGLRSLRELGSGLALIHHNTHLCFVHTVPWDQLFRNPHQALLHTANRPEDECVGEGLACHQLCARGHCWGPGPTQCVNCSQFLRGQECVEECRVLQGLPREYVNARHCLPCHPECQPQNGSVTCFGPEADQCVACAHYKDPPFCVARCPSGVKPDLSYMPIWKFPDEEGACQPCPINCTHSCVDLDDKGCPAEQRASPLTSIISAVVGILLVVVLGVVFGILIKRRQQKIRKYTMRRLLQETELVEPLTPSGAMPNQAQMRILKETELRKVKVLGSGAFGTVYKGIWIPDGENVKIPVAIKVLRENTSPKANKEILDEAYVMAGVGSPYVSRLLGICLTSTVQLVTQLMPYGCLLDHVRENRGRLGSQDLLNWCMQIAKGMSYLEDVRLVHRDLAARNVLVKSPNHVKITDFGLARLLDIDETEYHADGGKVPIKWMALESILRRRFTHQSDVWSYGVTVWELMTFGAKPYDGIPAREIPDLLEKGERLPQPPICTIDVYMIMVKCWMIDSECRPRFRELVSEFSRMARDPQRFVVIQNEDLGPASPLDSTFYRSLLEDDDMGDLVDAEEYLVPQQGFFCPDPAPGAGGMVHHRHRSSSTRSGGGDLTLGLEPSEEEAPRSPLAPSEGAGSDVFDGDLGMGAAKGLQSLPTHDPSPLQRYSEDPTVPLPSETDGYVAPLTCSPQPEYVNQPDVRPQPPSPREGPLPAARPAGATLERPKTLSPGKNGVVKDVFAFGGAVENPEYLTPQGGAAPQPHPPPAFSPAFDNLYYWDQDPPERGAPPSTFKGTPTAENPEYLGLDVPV
T1 sequence (Q7ZJM1 whole entry): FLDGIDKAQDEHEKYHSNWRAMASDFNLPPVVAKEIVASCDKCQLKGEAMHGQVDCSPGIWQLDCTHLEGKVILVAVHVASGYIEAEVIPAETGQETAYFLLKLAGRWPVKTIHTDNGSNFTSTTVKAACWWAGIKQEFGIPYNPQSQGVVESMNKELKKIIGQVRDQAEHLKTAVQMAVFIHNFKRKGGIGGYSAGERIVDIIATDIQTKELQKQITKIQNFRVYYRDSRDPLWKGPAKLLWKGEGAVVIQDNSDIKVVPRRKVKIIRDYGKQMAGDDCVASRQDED

| IC50 [4] [µM] | IC50 [5] [µM] | SMILES | IC50 (MCF7) [µM] | IC50 (HEY) [µM] | IC50 (MDA-MB-435) [µM] | IC50 (HCT-116 [2]) [µM] | IC50 (HCT-116 [3]) [µM] | IC50 (SK-BR-3) [µM] | further results |
| --- | --- | --- | --- | --- | --- | --- | --- | --- | --- |
| 14 | 0.5 | O=C(NCc1ccc(F)cc1)c1nc(Br)c2cccnc2c1O | – | – | 15 | > 20 | > 20 | – | selectivity ratio [1]: 7.2; EC50 [6]: 11.1 µM; CC50 at 72 h [7]: 80 µM |
| 9.5 | 0.3 | O=C(NCc1ccc(F)cc1)c1nc(NCCO)c2cccnc2c1O | – | – | > 20 | – | – | – | selectivity ratio [1]: 3140; EC50 [6]: 0.029 µM; CC50 at 72 h [7]: 91 µM |
| > 111 | > 111 | C[C@H](Nc1c(C(=O)NCc2ccc(F)cc2)nc(Br)c2cccnc12)c1ccccc1 | – | – | > 20 | > 20 | > 20 | – | – |
| 7.8 | 0.3 | C[C@@H](CO)Nc1nc(C(=O)NCc2ccc(F)cc2)c(O)c2ncccc12 | – | – | > 20 | – | – | – | selectivity ratio [1]: 4650; EC50 [6]: 0.023 µM; CC50 at 72 h [7]: 107 µM |
| > 100 | > 100 | O=C(NCc1ccc(F)cc1)c1nc(Br)c2cccnc2c1NCc1ccc(F)cc1 | – | – | > 20 | > 20 | > 20 | – | – |
| > 100 | > 100 | CNc1c(C(=O)NCc2ccc(F)cc2)nc(Br)c2cccnc12 | – | – | > 20 | > 20 | > 20 | – | – |
| > 100 | > 100 | NCCNc1c(C(=O)NCc2ccc(F)cc2)nc(Br)c2cccnc12 | 6 | – | 12 | > 20 | > 20 | – | – |
| > 111 | > 111 | C[C@@H](Nc1c(C(=O)NCc2ccc(F)cc2)nc(Br)c2cccnc12)c1ccccc1 | – | – | > 20 | > 20 | > 20 | – | – |
| > 100 | > 100 | O=C(NCc1ccc(F)cc1)c1nc(Br)c2cccnc2c1NCCCNc1c(C(=O)NCc2ccc(F)cc2)nc(Br)c2cccnc12 | – | – | > 20 | > 20 | > 20 | – | – |
| 6.9 | 0.2 | C[C@H](CO)Nc1nc(C(=O)NCc2ccc(F)cc2)c(O)c2ncccc12 | – | – | > 20 | – | – | – | selectivity ratio [1]: 1330; EC50 [6]: 0.052 µM; CC50 at 72 h [7]: 69 µM |
| > 100 | > 100 | O=C(NCc1ccc(F)cc1)c1nc(Br)c2cccnc2c1NCc1ccccc1 | – | – | > 20 | > 20 | > 20 | – | – |

Continued, molecule first:

| SMILES | IC50 [4] [µM] | IC50 [5] [µM] | IC50 (MCF7) [µM] | IC50 (HEY) [µM] | IC50 (MDA-MB-435) [µM] | IC50 (HCT-116 [2]) [µM] | IC50 (HCT-116 [3]) [µM] | IC50 (SK-BR-3) [µM] | further results |
| --- | --- | --- | --- | --- | --- | --- | --- | --- | --- |
| N[C@H]1CC[C@H](Nc2c(C(=O)NCc3ccc(Oc4ccccc4)cc3)nc(Br)c3cccnc23)CC1 | – | – | 7.9 | 9 | 4 | – | – | – | – |
| N[C@H]1CC[C@H](Nc2c(C(=O)NCc3ccc4c(c3)OCO4)nc(Br)c3cccnc23)CC1 | – | – | – | 4 | 7 | 7 | – | 6 | inhibition [8]: 0% |
| N[C@H]1CC[C@H](Nc2c(C(=O)NCc3ccccn3)nc(Br)c3cccnc23)CC1 | – | – | 15 | > 20 | 4 | – | – | – | – |
| N[C@H]1CC[C@H](Nc2c(C(=O)NCCc3ccccc3)nc(Br)c3cccnc23)CC1 | – | – | – | 6 | 8 | 8.8 | – | 7 | inhibition [8]: 0% |
| O=C(NCCCNc1c(C(=O)NCc2ccc(F)cc2)nc(Br)c2cccnc12)c1ccccc1 | – | – | 2 | – | > 20 | > 10 | > 10 | 1 | IC50 (LNCaP): > 10 µM; IC50 (HT-29): > 10 µM |
| CC(C)(C)OC(=O)N1CCC(Nc2c(C(=O)NCc3ccc(F)cc3)nc(Br)c3cccnc23)CC1 | – | – | > 10 | – | 20 | > 10 | 9 | 1 | IC50 (LNCaP): > 10 µM; IC50 (HT-29): > 10 µM |
| CNCCCNc1c(C(=O)NCc2ccc(F)cc2)nc(Br)c2cccnc12 | – | – | > 10 | – | 11 | 9 | > 10 | 1 | IC50 (LNCaP): 8 µM; IC50 (HT-29): > 10 µM |
| COc1cccc(CNC(=O)c2nc(Br)c3cccnc3c2N[C@H]2CC[C@H](N)CC2)c1 | – | – | – | 7 | 7 | 6 | – | 6 | inhibition [8]: 0% |
| CN(C)c1ccc(CNC(=O)c2nc(Br)c3cccnc3c2N[C@H]2CC[C@H](N)CC2)cc1 | – | – | 5 | 5.3 | 4 | – | – | – | – |
| C[C@H](NC(=O)c1nc(Br)c2cccnc2c1N[C@H]1CC[C@H](N)CC1)c1ccc(F)cc1 | – | – | – | > 10 | > 10 | > 10 | – | 9 | – |
| Nc1cccc(Nc2c(C(=O)NCc3ccc(F)cc3)nc(Br)c3cccnc23)c1 | – | – | 8 | – | 8 | > 10 | > 10 | > 10 | IC50 (LNCaP): 8 µM; IC50 (HT-29): > 10 µM |
| COC(=O)CNc1c(C(=O)NCc2ccc(F)cc2)nc(Br)c2cccnc12 | – | – | > 10 | – | 10 | > 10 | > 10 | 1 | IC50 (LNCaP): 5 µM; IC50 (HT-29): > 10 µM |
| N[C@H]1CC[C@H](Nc2c(C(=O)Nc3ccccc3)nc(Br)c3cccnc23)CC1 | – | – | – | 1 | 1 | 2 | – | 2 | inhibition [8]: 0% |
| N[C@H]1CC[C@H](Nc2c(C(=O)NCc3ccccc3)nc(Br)c3cccnc23)CC1 | – | – | – | 8 | 7 | 7 | – | 8 | inhibition [8]: 0% |
| CC(C)(C)n1nc(-c2ccc(Cl)cc2)c2c(N)ncnc21 | – | – | – | – | – | – | – | – | inhibition [9]: 94% |
| N[C@H]1CC[C@H](Nc2c(C(=O)NCc3ccc(F)cc3)nc(N3CCCCS3(=O)=O)c3cccnc23)CC1 | – | – | 13 | – | 5 | > 10 | > 10 | 8.5 | IC50 (LNCaP): 8 µM; IC50 (HT-29): > 10 µM |
| CS(=O)(=O)CCNCc1ccc(-c2ccc3ncnc(Nc4ccc(OCc5cccc(F)c5)c(Cl)c4)c3c2)o1 | – | – | – | – | – | – | – | – | inhibition [8]: 92% |
| N[C@H]1CC[C@H](Nc2c(C(=O)NCc3ccco3)nc(Br)c3cccnc23)CC1 | – | – | – | > 10 | > 10 | > 10 | – | 10 | – |
| N[C@H]1CC[C@H](Nc2c(C(=O)NC3CCCCC3)nc(Br)c3cccnc23)CC1 | – | – | 5.2 | 5.2 | > 10 | > 10 | – | 4.2 | – |
| CC(C)(C)OC(=O)N1CCN(c2c(C(=O)NCc3ccc(F)cc3)nc(Br)c3cccnc23)CC1 | – | – | > 10 | – | 10 | > 10 | > 10 | 3 | IC50 (LNCaP): > 10 µM; IC50 (HT-29): > 10 µM |
| N[C@H]1CC[C@H](NC(=O)c2nc(Br)c3cccnc3c2NCc2ccc(F)cc2)CC1 | – | – | – | 7.1 | 6.6 | 6.4 | – | 2.8 | inhibition [9]: 0%; inhibition [8]: 3% |
| N[C@H]1CC[C@H](Nc2c(C(=O)NCc3ccc(F)cc3)nc(N3CCCCC3)c3cccnc23)CC1 | – | – | 5 | – | 5 | 8 | 8.5 | > 10 | – |
| N[C@H]1CC[C@H](Nc2c(C(=O)NCc3cccs3)nc(Br)c3cccnc23)CC1 | – | – | 7.3 | 11 | 4.1 | – | – | – | – |
| N[C@H]1CC[C@H](Nc2c(C(=O)NCc3cccc(C(F)(F)F)c3)nc(Br)c3cccnc23)CC1 | – | – | 15 | 12 | 4.2 | – | – | – | – |
| COC(=O)c1nc(Br)c2cccnc2c1N[C@H]1CC[C@H](N)CC1 | – | – | > 20 | > 20 | > 20 | – | – | – | – |
